This note sets out measurements from ChEMBL document CHEMBL1926584, “Pterocarpanquinones, aza-pterocarpanquinone and derivatives: synthesis, antineoplasic activity on human malignant cell lines and antileishmanial activity on Leishmania amazonensis” (Bioorg Med Chem, 2011).

Experiment [1] has as its system SF-295. Kind of experiment: Antineoplastic activity against human SF295 cells after 72 hrs by MTT assay. Type of experiment: functional, cell-based. The following applies: SF-295, 72 h. In outline:
(§1)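 Tumour lines kept in RPMI 1640 with 10% FBS, 2 mM glutamine, penicillin/streptomycin, 37 °C, 5% CO2. Seeded at 10^5 cells/mL (adherent) or 3×10^5 cells/mL (leukemia). Compounds 0.1–25 µg/mL in DMSO 1%, 72 h. Vehicle controls got equal DMSO. MTT 0.5 mg/mL for 3 h, formazan dissolved in DMSO, absorbance at 595 nm. Doxorubicin 0.01–5 µg/mL as positive control.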
In general terms: Tetrazolium assays rely on reduction of a dye to a coloured formazan, in cell work by metabolically active cells.

Experiment [2] has as its system K562. Kind of experiment: Antineoplastic activity against human K562 cells after 72 hrs by MTT assay. The following applies: K562, 72 h. It counts as functional, cell-based. In outline: as §1
Experiment [3] has as its system HCT-8. Kind of experiment: Antineoplastic activity against human HCT8 cells after 72 hrs by MTT assay. Type of experiment: functional, cell-based. The following applies: HCT-8, 72 h. In outline:
as §1

Experiment [4] relates to HL-60. Kind of experiment: Antineoplastic activity against human HL60 cells after 72 hrs by MTT assay. Type of experiment: functional, cell-based. The following applies: HL-60, 72 h. In outline: as §1
Experiment [5] has as its system MDA-MB-435. Put plainly: Antineoplastic activity against human MDA-MB-435 cells after 72 hrs by MTT assay. Type of experiment: functional, cell-based. The following applies: MDA-MB-435, 72 h. In outline: as §1
The subject of experiment [6] is Leishmania amazonensis. Put plainly: Antileishmanial activity against Leishmania amazonensis promastigotes after 72 hrs by MTT assay. Type of experiment: functional, organism-based. In outline:
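Promastigotes grown at 26 °C in Schneider's medium with 10% FBS. Inoculum 1.0×10^6/ml, compounds 0–20 µM, 72 h at 26 °C. MTT (5 mg/mL solution) added for 2 h, then DMSO, OD at 570 nm. Pentamidine isethionate as reference. Experiments repeated at least three times; IC50 derived by software fitting.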

Experiment [7] concerns PBMC. Put plainly: Selectivity index, ratio of IC50 for PHA activated human PBMC cells to IC50 for human SF295 cells. Type of experiment: functional.
For experiment [8], the system named is J774. Put plainly: Cytotoxicity against mouse J774 cells after 72 hrs by MTT assay. The note with it: J774, 72 h. It counts as cell-based. In outline: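 J774 murine macrophages (2×10^6 in 200 µL) incubated with a range of compound concentrations for 72 h at 37 °C/5% CO2. Viability by MTT. Pentamidine isethionate as reference. Experiments repeated at least three times.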

Experiment [9] relates to PBMC. Kind of experiment: Selectivity index, ratio of IC50 for PHA activated human PBMC cells to IC50 for human HL60 cells. Type of experiment: functional.
Experiment [10] relates to PBMC. Put plainly: Selectivity index, ratio of IC50 for PHA activated human PBMC cells to IC50 for human MDA-MB-435 cells. It counts as functional.
The test system of experiment [11] is PBMC. Put plainly: Cytotoxicity against PHA activated human PBMC cells after 72 hrs by MTT assay. It counts as cell-based. In outline:
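PBMC isolated from heparinized blood of healthy non-smoking donors (drug-free ≥15 days) by Ficoll-Hypaque density-gradient centrifugation. Plated at 3×10^5 cells/mL in RPMI 1640 with 20% FBS, glutamine and antibiotics, 37 °C, 5% CO2. Phytohemagglutinin (3%) added at start. After 24 h, compounds 0.1–25 µg/mL in DMSO 1% added for 72 h. MTT read-out at 595 nm.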

Experiment [12] deals with PBMC. Put plainly: Selectivity index, ratio of IC50 for PHA activated human PBMC cells to IC50 for human HCT8 cells. It counts as functional.
In experiment [13] the test system is Leishmania amazonensis. Put plainly: Antileishmanial activity against Leishmania amazonensis amastigotes infected in BALB/c mouse peritoneal macrophages after 72 hrs by microscopy. It counts as functional, organism-based. In outline: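 Resident BALB/c peritoneal macrophages in RPMI, 2×10^6/mL, 1 h at 37 °C, 5% CO2. Infected with stationary-phase promastigotes at 3:1 parasite/macrophage for 3 h, then washed with PBS. Compounds 0–20 µM in duplicate for 72 h. Hematological stain and light microscopy, amastigotes counted in ≥100 macrophages. Pentamidine reference. Repeated at least three times.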

Experiment [14] relates to PBMC. Kind of experiment: Selectivity index, ratio of IC50 for PHA activated human PBMC cells to IC50 for human K562 cells. It counts as functional.
Experiment [15] has as its system MDA-MB-435. Put plainly: Ratio of doxorubicin IC50 to compound IC50 for human MDA-MB-435 cells. Type of experiment: functional.

Turning to `c1ccc2c(c1)O[C@@H]1c3ccccc3OC[C@H]21`, the IC50 in experiment [1], in experiment [2], in [3], in experiment [4] and in experiment [5] was over 112 µM each time.
Turning to `c1ccc2c(c1)CC[C@@H]1c3ccccc3O[C@H]21`, the IC50 in [1], in experiment [2], in experiment [3], in experiment [4] and in experiment [5] was over 112 µM throughout.
Turning to `Cc1ccc(S(=O)(=O)N2c3ccccc3[C@H]3COc4ccccc4[C@H]32)cc1`, the IC50 in experiment [1] came to 31.5 µM; in experiment [2] it was 6.4 µM; in [3], 9 µM; in [4], 6.1 µM; in experiment [5], 5 µM.
As to `Cc1ccc(S(=O)(=O)N2c3ccccc3[C@H]3CCc4ccccc4[C@H]32)cc1`, the IC50 in [1] was over 62.5 µM; in experiment [6] it was 4.85 µM; in experiment [8] it was 23 µM; in [2], 1.9 µM; in experiment [3], 3 µM; in [11], 7.2 µM. For the same compound, the IC50 in experiment [4] turned out to be 1 µM; in experiment [5], 0.5 µM; in experiment [13] it was 2.15 µM. Also, the “Ratio IC50” value is reported as 0.11 in experiment [7], 7.2 in experiment [9], 14.4 in experiment [10] and 2.4 in experiment [12].
Turning to `O=C1C2=C(OCC=C2)C(=O)c2ccccc21`, the IC50 is 2.3 µM in [1]; 2.8 µM in experiment [3]; under 1.4 µM in experiment [11]; 0.5 µM in experiment [4]; 1.8 µM in [5]. The “Ratio IC50” value in [7] came out at 0.6; in experiment [9], 2.8; in [10], 0.78; in experiment [12] it was 0.5.
In the case of `COc1ccc2c(c1)O[C@@H]1C3=C(OC[C@H]21)C(=O)c1ccccc1C3=O` (racemic), the IC50 was found to be 17.7 µM in experiment [1]; 2.85 µM in [6]; 49.5 µM in experiment [8]; 3.3 µM in experiment [2]; 10.4 µM in experiment [3]; 7.8 µM in experiment [11]. In addition, the results for the IC50 in experiment [4], in experiment [5] and in experiment [13] were 3.5 µM, 11.4 µM and over 20 µM, respectively. The “Ratio IC50” value in experiment [7] is recorded as 0.44; in experiment [9], 2.22; in experiment [10], 0.68; in experiment [14], 9.4; in [12] it was 0.75.
For `COC(=O)c1ccc2c(c1)[C@H]1COC3=C(C(=O)c4ccccc4C3=O)[C@H]1O2` (racemic), the IC50 was over 13 µM in experiment [1]; 2.8 µM in experiment [6]; 22.5 µM in [8]; 8 µM in experiment [2]; over 13 µM in experiment [3]; 4.1 µM in experiment [4]. Besides, the IC50 is over 13 µM in experiment [5] and 0.5 µM in experiment [13].
With `COc1cc(C=O)cc2c1O[C@@H]1C3=C(OC[C@H]21)C(=O)c1ccccc1C3=O` (racemic), the IC50 was 7.4 µM in [1]; 1.27 µM in [6]; 18 µM in experiment [8]; 13.5 µM in experiment [2]; 6 µM in [3]; 6 µM in experiment [11]. Further, the IC50 in [4] was found to be 3 µM; in experiment [5], 10.7 µM; in experiment [13], 1.25 µM. Besides, the “Ratio IC50” value in [7] stood at 0.8; in [9] it was 2; in [10], 0.56; in experiment [12] it was 1.
On to `COc1c2c(c(OC)c3ccccc13)[C@H]1Oc3ccccc3[C@H]1CO2` (racemic), for which the IC50 in experiment [1] was found to be 22.4 µM; in experiment [2], 13.5 µM; in experiment [3] it was 21.2 µM; in experiment [4], 17.4 µM; in [5], 30.8 µM.
As for `Cc1ccc(S(=O)(=O)N2c3ccccc3[C@H]3COC4=C(C(=O)c5ccccc5C4=O)[C@H]32)cc1` (racemic), the IC50 in experiment [1] was 3.9 µM; in experiment [6], 15 µM; in experiment [8] it was over 100 µM; in experiment [2], 5.5 µM; in experiment [3], 0.6 µM; in [11] it was 23 µM. The IC50 is 7.4 µM in experiment [4], 0.4 µM in [5] and over 20 µM in [13]. The “Ratio IC50” value is given as 5.92 in experiment [7]; 3.12 in experiment [9]; 2 in experiment [15]; 57.7 in experiment [10]; 4.33 in [14]; 38.5 in experiment [12].
As to `COc1c2c(c(OC)c3ccccc13)[C@@H]1[C@H](CO2)c2ccccc2N1S(=O)(=O)c1ccc(C)cc1` (racemic), the IC50 is over 51 µM in [1]; 46.7 µM in [2]; over 51 µM in experiment [3]; over 51 µM in experiment [4]; over 51 µM in experiment [5].
`O=C1C2=C(C(=O)c3ccccc31)[C@H]1Oc3ccc([N+](=O)[O-])cc3[C@H]1CO2` (racemic): the 50% inhibitory concentration (IC50) in [1] was determined as 8.9 µM; in experiment [6] it was 1.07 µM; in [8], 12.1 µM; in experiment [3] it was 8.3 µM; in experiment [11], 8.6 µM; in experiment [4], 6.3 µM. Besides, the IC50 in experiment [5] was found to be 17.4 µM; in experiment [13], 1.85 µM. The “Ratio IC50” value turned out to be 0.96 in experiment [7], 1.36 in [9], 0.49 in [10] and 1.06 in experiment [12].
As for `O=C1C2=C(C(=O)c3ccccc31)[C@H]1Oc3ccccc3[C@H]1CO2` (racemic) [PTEROCARPANQUINONE], the IC50 in experiment [1] was 3.6 µM; in experiment [6] it was 1.73 µM; in experiment [8], 18.5 µM; in [3], 2.6 µM; in experiment [11], over 20 µM; in experiment [4] it was 1.3 µM. The concentration for half-maximal inhibition (IC50) in experiment [5] stood at 2.3 µM; in experiment [13] it was 1.45 µM. The “Ratio IC50” value in experiment [7] was 5.5; in experiment [9], 15.4; in experiment [15] it was 0.42; in experiment [10], 8.7; in [14], 12; in experiment [12] it was 7.7.
For `COc1cccc2c1C(=O)c1c(O)c3c(c(O)c1C2=O)C[C@@](O)(C(=O)CO)C[C@@H]3O[C@H]1C[C@H](N)[C@H](O)[C@H](C)O1` [DOXORUBICIN], the concentration for half-maximal inhibition (IC50) in experiment [2] is 1.67 µM; in [4] it was 0.04 µM.
Turning to `N=C(N)c1ccc(OCCCCCOc2ccc(C(=N)N)cc2)cc1` [PENTAMIDINE], the IC50 is 2.2 µM in experiment [6], 70 µM in [8] and 1.5 µM in experiment [13].

The IC50 is the point on the concentration scale where inhibition reaches its midpoint. A low value points to inhibition by little substance.
